Assay results from different studies.
Compare with care: the assays were run in different laboratories.
Target: Vascular endothelial growth factor receptor 2 (KDR, Homo sapiens, UniProt P35968)

effect on	action	technique	tested at	quantity	value	SMILES
enzyme activity	inhibitor	–	1 µM	inhibition	67%	CO[C@@H]1[C@H](N(C)C(=O)c2ccccc2)C[C@H]2O[C@]1(C)n1c3ccccc3c3c4c(c5c6ccccc6n2c5c31)C(=O)NC4
binding	–	competition with immobilised ligand	0.5 µM	remaining binding	95%	CCCCC(=O)Nc1ccc(-c2ccc3ncn(CCC)c(=O)c3c2)cn1
enzyme activity	inhibitor	TR-FRET	40 µM	inhibition	8.3%	C[C@@H]1O[C@@H](O[C@H]2[C@H](Oc3cc(O)c4c(=O)cc(-c5ccc(O)cc5)oc4c3)O[C@H](CO)[C@@H](O)[C@@H]2O)[C@H](O)[C@H](O)[C@H]1O
cell-free assay	–	competition with immobilised ligand	25 µM	remaining binding	96%	N#Cc1ccc(NC(=O)Nc2ccccc2)cc1
cell-free assay	–	–	1 µM	remaining signal	41%	C#Cc1cnc(Nc2ccnc(CO)c2)nc1Nc1ccccc1S(C)(=O)=NC#N (stereo not shown)
enzyme activity	inhibitor	–	1 µM	inhibition	0%	CC#CC(=O)N1CCC[C@H]1c1nc(-c2ccc(C(=O)Nc3ccccn3)cc2)c2c(N)nccn12
binding	–	competition with immobilised ligand	1 µM	remaining binding	59%	COc1ccc2[nH]c3c4[nH]c5ccc(OC)cc5c4c4c(c3c2c1)C(=O)NC4=O
binding	–	–	1 µM	remaining binding	103%	COc1ccc2oc(-c3ccc4nc(N)oc4c3)c/c(=N\c3ccccc3NC(=O)CCN)c2c1
enzyme activity	inhibitor	TR-FRET	40 µM	inhibition	83.9%	O=C(O)[C@H]1O[C@@H](Oc2cc(O)c3c(=O)cc(-c4ccc(O)c(O)c4)oc3c2)[C@H](O)[C@@H](O)[C@@H]1O
binding	–	competition with immobilised ligand	1 µM	remaining binding	85%	Cc1ccc(NC(=O)c2ccnc(C(F)(F)F)c2)cc1-c1cc(OCCO)nc(N2CCOCC2)c1
